Test results as given in ChEMBL document CHEMBL4342456, “Preventing Morphine-Seeking Behavior through the Re-Engineering of Vincamine's Biological Activity” (J Med Chem, 2020).

Legend:
Assay type in all cases: cell-based
[1] = target: C-C chemokine receptor type 8 (Homo sapiens, UniProt P51685); assay: Antagonist activity at human CCR8 expressed in CHOK1 cells assessed as reduction in CCL1-induced beta-arrestin 2 recruitment incubated for 30 mins followed by CCL1 addition and measured after 90 or 180 mins by pathhunter beta-arrestin assay
C-C chemokine receptor type 8, sequence (P51685 whole entry): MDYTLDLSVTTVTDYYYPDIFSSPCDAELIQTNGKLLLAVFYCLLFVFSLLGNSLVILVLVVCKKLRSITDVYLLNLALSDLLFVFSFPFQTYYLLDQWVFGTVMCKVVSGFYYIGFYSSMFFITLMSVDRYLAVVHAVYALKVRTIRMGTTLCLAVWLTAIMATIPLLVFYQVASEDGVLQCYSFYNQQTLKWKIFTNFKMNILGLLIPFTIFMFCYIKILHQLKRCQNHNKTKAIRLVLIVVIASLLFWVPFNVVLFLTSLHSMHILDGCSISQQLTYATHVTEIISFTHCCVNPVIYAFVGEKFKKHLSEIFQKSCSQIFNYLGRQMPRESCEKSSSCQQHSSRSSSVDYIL
Procedure, shortened: (§1)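 PathHunter beta-arrestin recruitment, antagonist mode, run at DiscoverX. Cells seeded and held at 37 °C, then preincubated with test sample for 30 min at 37 °C or room temperature (1% vehicle). Agonist then added at EC80 for 90 or 180 min. […] IC50 comes from concentration–response runs in the same format.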

Neuropeptide S receptor = target: T1, Neuropeptide S receptor (Homo sapiens, UniProt Q6W5P4); assay: Antagonist activity at human Gq-coupled NPSR1b expressed in human U2OS cells assessed as inhibition in neuropeptide S-induced beta-arrestin 2 recruitment incubated for 30 mins followed by neuropeptide S addition and measured after 90 or 180 mins by pathhunter beta-arrestin assay; procedure, shortened: as §1
T1 sequence (Q6W5P4 whole entry): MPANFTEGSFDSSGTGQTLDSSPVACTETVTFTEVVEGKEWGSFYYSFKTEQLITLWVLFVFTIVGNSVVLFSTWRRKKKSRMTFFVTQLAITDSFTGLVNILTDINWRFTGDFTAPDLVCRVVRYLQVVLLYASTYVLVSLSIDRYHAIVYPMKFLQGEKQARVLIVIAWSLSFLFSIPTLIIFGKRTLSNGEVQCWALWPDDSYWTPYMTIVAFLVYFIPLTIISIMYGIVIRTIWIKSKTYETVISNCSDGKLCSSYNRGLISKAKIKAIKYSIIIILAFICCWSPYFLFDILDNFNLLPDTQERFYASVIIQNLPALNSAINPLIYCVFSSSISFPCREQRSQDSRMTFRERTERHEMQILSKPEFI

[2] = target: T2, Prolactin-releasing peptide receptor (Homo sapiens, UniProt P49683); assay: Antagonist activity at human Gq-coupled PRLHR expressed in CHOK1 cells assessed as inhibition in prolactin releasing peptide (1 to 31)-induced beta-arrestin 2 recruitment incubated for 30 mins followed by prolactin releasing peptide (1 to 31) addition and measured after 90 or 180 mins by pathhunter beta-arrestin assay; procedure, shortened: as §1
T2 sequence (P49683 whole entry): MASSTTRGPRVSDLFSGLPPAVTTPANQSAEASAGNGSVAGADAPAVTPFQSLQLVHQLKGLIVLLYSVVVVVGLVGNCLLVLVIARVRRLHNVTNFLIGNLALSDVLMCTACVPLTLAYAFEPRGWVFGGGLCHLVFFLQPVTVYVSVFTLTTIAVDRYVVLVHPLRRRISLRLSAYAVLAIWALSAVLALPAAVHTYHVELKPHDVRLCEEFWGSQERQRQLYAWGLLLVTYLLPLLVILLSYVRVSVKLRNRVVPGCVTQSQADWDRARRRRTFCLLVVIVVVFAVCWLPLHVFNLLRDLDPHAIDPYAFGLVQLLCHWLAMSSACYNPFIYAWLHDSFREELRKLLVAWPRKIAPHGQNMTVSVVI

- IC50 [1]: 5.2 µM
- IC50 (Neuropeptide S receptor): 5.77 µM
- IC50 [2]: 2430 nM
Compound: CC[C@]12C=C(C(=O)OC)n3c(c(CCNC(=O)c4ccc(Br)cc4)c4ccccc43)[C@H]1N(C#N)CCC2
